# Measured values taken from ChEMBL document CHEMBL2346582, “Guanidino anthrathiophenediones as G-quadruplex binders: uptake, intracellular localization, and anti-Harvey-Ras gene activity in bladder cancer cells” (J Med Chem, 2013).
# Species: Homo sapiens
# Assay: Thermal stabilization of human telomeric G-quadruplex FAM-TTAGGGTTAGGGTTAGGGTTAGGG-TAMRA DNA assessed as change in melting temperature at 1:5 DNA:ligand ratio by FRET assay
# In short: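 FRET melting of 200 nM dual-labelled quadruplex in 50 mM Tris-HCl with KCl (100 mM for htelo and hras-1, 10 mM for KRAS and hras-2). Ligand at r = 5 ([ligand]/[quadruplex]; hras-2 tabulated at r = 4). Samples held 5 min at 20 °C, then heated 1 °C/min to 95 °C. ΔTM is the TM with ligand minus TM without ligand (±0.5 K). For hras-1 both biphasic transitions are given.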
compound,measurement,value
NCCOc1cc(C(=O)Nc2cc(OCCN)c3ccccc3n2)nc(C(=O)Nc2cc(OCCN)c3ccccc3n2)c1,deltaTm,35 K
